Source: ChEMBL document CHEMBL2417498, “Design and synthesis of 6,7-methylenedioxy-4-substituted phenylquinolin-2(1H)-one derivatives as novel anticancer agents that induce apoptosis with cell cycle arrest at G2/M phase” (Bioorg Med Chem, 2013)

Tests used:
[1] = system: A498; assay: Cytotoxicity against human A498 cells after 48 hrs by MTT assay; format: functional, cell-based; conditions: A498, 48 h
Method in brief: (§1)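 Log-phase tumour cells grown in RPMI-1640 with 10% FBS, penicillin/streptomycin and 1% L-glutamine at 37 °C, 5% CO2. Cells treated with vehicle or a range of concentrations for 48 h. Growth measured by MTT reduction, absorbance at 570 nm. IC50 is the concentration giving 50% proliferation inhibition, from 3 independent experiments.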

[2] = Cytotoxicity against human H460 cells after 48 hrs by MTT assay; format: functional, cell-based; conditions: NCI-H460, 48 h; method in brief: as §1
[3] = system: COLO 205; assay: Cytotoxicity against human COLO205 cells after 48 hrs by MTT assay; format: functional, cell-based; conditions: COLO 205, 48 h; method in brief: as §1
[4] = Cytotoxicity against human Hep3B cells after 48 hrs by MTT assay; format: functional, cell-based, Hep 3B2
Method in brief: (§2)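 Detroit 551 normal skin cells and Hep 3B hepatoma cells grown in DMEM with 10% FBS, penicillin/streptomycin and 1% L-glutamine at 37 °C, 5% CO2. Log-phase cells treated with vehicle or a range of concentrations for 48 h. MTT reduction read at 570 nm. IC50 (50% proliferation inhibition) taken from 3 independent experiments.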

[5] = system: SK-OV-3; assay: Cytotoxicity against human SKOV3 cells after 48 hrs by MTT assay; format: functional, cell-based; conditions: SK-OV-3, 48 h; method in brief: as §1
[6] = system: HL-60; assay: Cytotoxicity against human HL60 cells after 48 hrs by MTT assay; format: functional, cell-based; conditions: HL-60, 48 h; method in brief: as §1
[7] = Cytotoxicity against human 2774 cells after 48 hrs by MTT assay; format: functional, cell-based
[8] = system: MCF7; assay: Cytotoxicity against human MCF7 cells after 48 hrs by MTT assay; format: functional, cell-based; conditions: MCF7, 48 h; method in brief: as §1
[9] = system: Detroit 551; assay: Cytotoxicity against human Detroit 551 cells after 48 hrs by MTT assay; format: cell-based; conditions: Detroit 551, 48 h; method in brief: as §2

Structure (SMILES) | IC50 [1] [µM] | IC50 [2] [µM] | IC50 [3] [µM] | IC50 [4] [µM] | IC50 [5] [µM] | IC50 [6] [µM] | IC50 [7] [µM] | IC50 [8] [µM] | IC50 [9] [µM]
COc1cc(OC)cc(-c2cc(=O)[nH]c3cc4c(cc23)OCO4)c1 | 11.7 | > 10 | > 50 | > 10 | > 30 | 2.9 | 8.3 | > 30 | > 10
O=c1cc(-c2cccc(F)c2)c2cc3c(cc2[nH]1)OCO3 | > 50 | > 20 | > 50 | > 20 | > 30 | > 20 | 24.5 | > 30 | > 20
COc1ccc(-c2cc(=O)[nH]c3cc4c(cc23)OCO4)cc1 | > 25 | > 20 | > 50 | > 20 | 26.8 | > 20 | > 30 | > 30 | > 20
O=c1cc(-c2ccccc2F)c2cc3c(cc2[nH]1)OCO3 | > 50 | > 100 | > 50 | > 100 | > 30 | > 100 | 26.4 | > 30 | > 100
COc1ccccc1-c1cc(=O)[nH]c2cc3c(cc12)OCO3 | 9.8 | > 25 | 18.1 | 23.3 | 26.6 | 10 | 18.8 | 27.1 | > 25
COc1ccc(OC)c(-c2cc(=O)[nH]c3cc4c(cc23)OCO4)c1 | 28.9 | 10 | 6.1 | 10 | 20 | 3.5 | 6.5 | 3.7 | > 100
COc1cc(-c2cc(=O)[nH]c3cc4c(cc23)OCO4)cc(OC)c1OC | > 50 | 7.6 | > 50 | 5 | 0.93 | 2.3 | 2.1 | 4.5 | > 25
COc1cccc(-c2cc(=O)[nH]c3cc4c(cc23)OCO4)c1 | > 50 | > 10 | 39.6 | > 10 | 24.6 | > 10 | 15.6 | 14.9 | > 10
COc1cc(OC)c(-c2cc(=O)[nH]c3cc4c(cc23)OCO4)c(OC)c1 | > 50 | 67.6 | 37.4 | > 100 | > 30 | 75 | > 30 | 21 | > 100
COc1cccc(OC)c1-c1cc(=O)[nH]c2cc3c(cc12)OCO3 | > 50 | > 100 | > 50 | > 100 | > 30 | > 100 | > 30 | 29.8 | > 100
COc1cc([C@@H]2c3cc4c(cc3[C@@H](O[C@@H]3O[C@@H]5CO[C@@H](C)O[C@H]5[C@H](O)[C@H]3O)[C@H]3COC(=O)[C@H]23)OCO4)cc(OC)c1O [ETOPOSIDE] | – | 1 | – | – | – | 5.48 | – | – | –
COc1ccc(-c2cc(=O)[nH]c3cc4c(cc23)OCO4)cc1OC | 25.6 | 14.4 | 16.8 | 14.6 | 6.4 | 4.1 | 6.6 | 14.3 | 23.6
O=c1cc(-c2ccccc2)c2cc3c(cc2[nH]1)OCO3 | 42.7 | > 50 | > 50 | > 50 | > 30 | > 50 | > 30 | 18.5 | > 50
O=c1[nH]cc(F)c(=O)[nH]1 [FLUOROURACIL] | – | 26.7 | – | – | – | 22.3 | – | – | –
O=c1cc(-c2ccc(F)cc2)c2cc3c(cc2[nH]1)OCO3 | > 50 | > 20 | > 50 | > 20 | > 30 | > 60 | 17.6 | > 30 | > 20
